# Source: PubChem BioAssay (The Scripps Research Institute Molecular Screening Center)
# V1aR counter: V1a receptor agonism, counter-screen for OXTR agonists | CHO-V1R cells, Fluo-8 calcium fluorescence, agonist mode; 0% DMSO, 100% 3 nM vasopressin | 320,000 compounds, 0.25% hits | AID 2797 | P37288 | activation, % at 3 µM;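 active = activation above the mean activation of all tested compounds plus 3 SD, per screening run, cut at about 20% in these data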;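 also: signal is peak over basal fluorescence ratio across a 100 second FLIPR read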
# OXTR ag: human OXTR agonism. 320,000 compounds, 0.32% hits. AID 2435. CHO-OTR cells, Fluo-8 calcium fluorescence; normalized: DMSO 0%, oxytocin 100%. P30559. activation, % at 3 µM;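 active = activation above the mean of all tested compounds plus 3 SD, cutoff set per screening run, cut at about 20% in these data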;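 also: peak over basal fluorescence ratio from a 100 s FLIPR kinetic read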
# Target sequence (P30559 whole entry, looked up): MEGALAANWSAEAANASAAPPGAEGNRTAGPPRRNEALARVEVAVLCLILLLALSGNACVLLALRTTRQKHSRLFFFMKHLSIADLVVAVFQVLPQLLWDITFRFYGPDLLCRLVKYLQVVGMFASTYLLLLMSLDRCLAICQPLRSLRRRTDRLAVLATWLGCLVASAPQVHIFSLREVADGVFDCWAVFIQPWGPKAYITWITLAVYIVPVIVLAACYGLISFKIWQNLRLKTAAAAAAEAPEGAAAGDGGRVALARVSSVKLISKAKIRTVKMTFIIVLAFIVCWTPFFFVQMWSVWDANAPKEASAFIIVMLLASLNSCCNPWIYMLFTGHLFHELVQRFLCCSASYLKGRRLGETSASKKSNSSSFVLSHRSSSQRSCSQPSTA
# TAAR1 ag: human TAAR1 agonism; Q96RJ0; activation, % at 3 µM; CHO RD-HGA16 TAAR1, Fluo-8 calcium fluorescence; vehicle wells 0%, saturating PEA agonist 100%; 360,000 compounds, 0.99% hits; AID 624467;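 active = activation above the mean activation of all test compounds in the run plus 3 SD, cut at about 38% in these data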
# Target sequence (Q96RJ0 whole entry, looked up): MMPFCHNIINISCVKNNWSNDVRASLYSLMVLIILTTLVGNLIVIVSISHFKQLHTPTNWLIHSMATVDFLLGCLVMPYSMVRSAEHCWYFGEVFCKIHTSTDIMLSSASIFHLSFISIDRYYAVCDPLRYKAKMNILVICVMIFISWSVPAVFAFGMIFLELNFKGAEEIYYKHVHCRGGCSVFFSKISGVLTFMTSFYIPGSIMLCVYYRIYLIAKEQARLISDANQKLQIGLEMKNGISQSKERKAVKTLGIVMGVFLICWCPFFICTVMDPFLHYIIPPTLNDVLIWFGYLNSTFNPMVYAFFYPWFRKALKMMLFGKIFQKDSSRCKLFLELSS
#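 Benchmarks: low control DMSO, high control PEA (EC100); System: CHO RD-HGA16 cells carrying human TAAR1 plus Gα16; Detection: Fluo-8 fluorescence, 5 s baseline then 140 s kinetic read; Schedule: 17-24 h plating, Fluo-8 75 min 37 °C, 30 min RT; Read-out basis: % activation from peak over basal fluorescence ratio, DMSO-to-PEA scaled.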
# TAAR1 antagonist: antagonists of human TAAR1; Q96RJ0; CHO RD-HGA16 TAAR1, Fluo-8 calcium fluorescence, antagonist; inhibition, % at 3 µM; 360,000 compounds, 1.5% hits; AID 624466;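 active = inhibition above a per-plate cutoff, the mean inhibition of test compounds on that plate plus 3 SD, cut at about 49% in these data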;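 also: 0% = DMSO plus EC80 beta-PEA response and 100% = DMSO alone without agonist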
#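 Test system: hTAAR1-expressing CHO RD-HGA16 cells, Gα16-coupled; Probe or stimulus: EC80 β-phenethylamine stimulus; Compound dosing: single nominal final test compound concentration of 3 µM; Timing: 140 s kinetic read after compound, 140 s after agonist; Signal: Fluo-8 calcium-sensitive fluorescence; Measure: % inhibition of agonist calcium response; Controls: DMSO and EC80 PEA controls.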
# OXTR potentiator: potentiates the human oxytocin receptor response. activation, % at 3 µM. CHO-OTR cells, Fluo-8 calcium fluorescence, potentiator mode; 0% = oxytocin EC15, 100% = EC100. 320,000 compounds, 0.061% hits;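 active = activation above that plate's cutoff, the mean activation of tested compounds plus 3 SD, cut at about 6.6% in these data, passing the limit was not always enough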;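 also: 100% uses oxytocin at 75 nM as the full agonist control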
#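 System: human OTR in CHO cells / Also added: sub-maximal oxytocin, roughly EC15 / Control set: EC15 oxytocin low, 75 nM oxytocin high / Schedule: 6 min compound pre-incubation at room temperature, 100 s kinetic read / Compound: single-point 3.0 µM / Replication: singlicate / Technique: Fluo-8 calcium dye fluorescence / Read-out basis: % activation of max/min ratio relative to oxytocin controls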
# TAAR1 nonsel count: counter-screen for TAAR1 antagonists: nonselective antagonists; 2,400 compounds, 77% hits; inhibition, % at 3 µM; counterscreen cell line, calcium fluorescence, antagonist mode; shares compounds with TAAR1 antagonist; in the data active = inhibition above about 22%;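 also: CHO-Ga16 host cells stimulated with ATP at an EC80 level; 0% = agonist EC80 plus vehicle and 100% = vehicle without agonist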
# TAAR1 antag conf: confirmation of human TAAR1 antagonists; shares compounds with TAAR1 antagonist; TAAR1-expressing cells, fluorescence antagonist read-out; inhibition, % at 3 µM; 2,400 compounds, 40% hits; in the data active = inhibition above about 49%;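 also: CHO-Ga16 host cells challenged with agonist PEA near its EC80; 0% = agonist at EC80 plus vehicle and 100% = vehicle with no agonist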
# Ga16 ag counter: nonselective Ga16 agonist in TAAR1 antagonist counter-screen. activation, % at 3 µM. Ga16-expressing cells, calcium fluorescence, agonist counterscreen. 2,400 compounds, 18% hits. AID 651953. shares compounds with TAAR1 antagonist; in the data active = activation above about 12%;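 also: 0% = vehicle wells and 100% = saturating stimulus response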
# TAAR1 ag counter: TAAR1 agonism, antagonist counter-screen. shares compounds with TAAR1 antagonist. hTAAR1 cell line, fluorescence activation, agonist mode. activation, % at 3 µM. 2,400 compounds, 2% hits. AID 651955; in the data active = activation above about 37%;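 also: CHO cells stably expressing TAAR1 with calcium dye readout; 0% = DMSO vehicle and 100% = full agonist response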
# Active calls of the source: *; · = no result shown; ! = not active in a repeat. In the library only some 2.3% were active in any assay of this set; here they are far more common.
SMILES,V1aR counter,OXTR ag,TAAR1 ag,TAAR1 antagonist,OXTR potentiator,TAAR1 nonsel count,TAAR1 antag conf,Ga16 ag counter,TAAR1 ag counter
COCCN1Cc2cc(C(=O)OC)c3c(c2C1=O)c1ccccc1n3S(=O)(=O)c1ccc(C)cc1,·,·,-1,-28,·,·,·,·,·
COc1cc2nc(N(CCCN(C)C)C(=O)c3ccc(S(=O)(=O)N4CCc5ccccc5C4)cc3)sc2cc1OC,11,17,22,-3,-3,·,·,·,·
CC(=O)OCC(=O)C1(O)CCC2C3CC(C)C4=CC(=O)C=CC4(C)C3=CCC21C (stereo not drawn),·,·,0,-2,·,·,·,·,·
CCOc1ccc(/C=N/NC(=O)CN2CCCCC2)cc1OCC,0,0,2,-15,1,·,·,·,·
COC(=O)c1cc(NC(=O)CN2C(=O)C(=O)N(C3CCCC3)C2=O)cc(C(=O)OC)c1,1,1,-1,24,-5,·,·,·,·
COc1ccccc1NC(=O)Cn1nnc(-c2ccccc2NC(=O)c2ccco2)n1,3,0,13,56*,-17,21,35,9,13
CCOc1ccc(C2(C)NC(=O)N(CCN(C)C)C2=O)cc1 (stereo not drawn),0,1,2,-1,-9,·,·,·,·
COc1cc(S(=O)(=O)Nc2ccccn2)ccc1F,0,0,8,-5,-5,·,·,·,·
COc1cc(NC(=O)c2cc3ccccc3o2)c(OC)cc1Cl,0,-2,10,55*,-3,17,54*,0,1
NC(N)=NC(N)=Nc1cccc2ccccc12,0,0,3,-2,-4,·,·,·,·
CO[C@@H]1[C@H](O)CC[C@]2(O)CN(c3ccc(F)cc3)[C@](C)([C@H](O)CC=C(C)C)[C@@H]12,·,·,4,-22,·,·,·,·,·
CC(=O)Nc1sc(C)c(C)c1C(=O)OCC(=O)N(CCC#N)c1cc(C)cc(C)c1,·,·,0,-11,·,·,·,·,·
Cc1ccc(S(=O)(=O)N(CC(=O)NCCC2=CCCCC2)Cc2ccccc2F)cc1,0,0,23,73*,-19,14,24,9,12
Cc1ccc2nc(NC(=O)CS(=O)(=O)Cc3ccccc3)sc2c1,0,4,3,1,-5,·,·,·,·
O=C(CSCC(=O)N1CCCc2ccccc21)Nc1nc(-c2ccccc2)cs1,3,0,0,51*,-8,29*,34,3,3
COC(=O)c1cc(Nc2cc(C)c3c(O)cccc3n2)cc(C(=O)OC)c1,2,3,9,63*,-2,24*,37,5,15
CN(CCc1ccccn1)C(=S)Nc1ccc(Cl)c(Cl)c1,1,0,31,0,-26,·,·,·,·
O=C(NC1CC1)c1cc(-c2ccccn2)nc2ccccc12,-1,0,9,23,-8,·,·,·,·
O=C(/C=C/c1ccccc1)Nc1cccc(C(=O)NCCc2ccccc2)c1,·,·,13,68*,·,37*,57*,8,6
O=[N+]([O-])c1cccc(-c2ccc(/C=N/Nc3nc(N4CCCCC4)nc(N4CCCCC4)n3)o2)c1,1,0,6,52*,-6,19,35,4,6
COc1ccc(CNC(=O)C(c2ccc(C)cc2)N(Cc2cccs2)C(=O)c2ccc3c(c2)OCCO3)cc1 (stereo not drawn),3,2,23,66*,-11,31*,52*,15*,17
CC1CC(C)CN(C(=O)c2cccc(S(=O)(=O)N(C)c3ccccc3)c2)C1 (stereo not drawn),·,·,6,-5,·,·,·,·,·
C[C@H](NC(=O)c1[nH]cnc1C(=O)Nc1ccc(CNC(=O)OC(C)(C)C)cc1)C(=O)OCc1ccccc1,1,-1,14,67*,-13,34*,52*,5,9
COc1ccc(-c2cc(C(=O)N(C)Cc3cccc(OC)c3OC)c3ccccc3n2)cc1OC,0,-2,12,62*,-3,28*,48,6,7
O=C(NC1CCCCC1)c1cc(S(=O)(=O)N2CCCCC2)ccc1N1CCOCC1,0,-1,-3,-14,-1,·,·,·,·
SMILES,V1aR counter,OXTR ag,TAAR1 ag,TAAR1 antagonist,OXTR potentiator,TAAR1 nonsel count,TAAR1 antag conf,Ga16 ag counter,TAAR1 ag counter
O=C(NCc1ccccc1)C(c1ccc(F)cc1)N(Cc1ccco1)C(=O)c1ccccn1 (stereo not drawn),17,-1,16,40,-8,·,·,·,·
COc1cc(-c2cc(C(=O)Nc3ccncc3)c3ccccc3n2)cc(OC)c1OC,1,2,23,61*,-4,28*,48,8,6
COC(=O)/C=C/c1ccccc1CN1[C@@H](CC(=O)OC)c2ccccc2S1(=O)=O,2,1,7,107*,3,-2,10,3,5
COc1cc(C(=O)N/N=C/c2ccc(OC(=O)c3cccc(C)c3)cc2)ccc1O,·,·,15,80*,·,39*,62*,13*,30
COC(=O)C1=C(C)N(C)C(=NCc2ccc(OC)cc2)NC1c1ccc(Cl)cc1 (stereo not drawn),·,·,6,-11,·,·,·,·,·
COc1cccc(CNC(=O)c2ccc(S(=O)(=O)N3CCCC3)cc2)c1,1,0,13,-11,-11,·,·,·,·
C[C@H](CO)N1C[C@H](C)[C@@H](CN(C)C(=O)Nc2ccccc2)Oc2c(NC(=O)Nc3ccc4c(c3)OCO4)cccc2C1=O,0,1,8,37,1,·,·,·,·
COc1ccc(CN(C)C(=O)c2cc(-c3ccc(OC)c(OC)c3)nc3ccccc23)c(OC)c1,·,·,1,80*,·,26*,49*,4,3
Cc1ccc(-c2nc3ccccc3[nH]2)cc1NC(=S)NC(=O)c1ccccc1Br,2,-2,7,70*,-17,36*,47,6,0
CCOC(=O)C(NC(C)=O)(N1CCOCC1)C(F)(F)F (stereo not drawn),0,-1,·,·,-14,·,·,·,·
